From publication PMC4548982 (Chembiochem : a European journal of chemical biology, 2015)
pIC50: −log10 of the molar value. Converted amounts (≈) assume the structure as drawn. “Also recorded” adds a separate entry of the source.

How the values were obtained:
E. coli Δ7 prrn WT = assay: Growth inhibition of E. coli Δ7 prrn WT; format: cell-based; details: for antibacterial activity in words: E. coli Δ7 prrn WT compared with A1408G and G1491U strains
[1] = system: control (WT) E. coli ribosomes; assay: EF-G-dependent translocation inhibition; format: biochemical; details: in vitro, WT (and A1408G) ribosomes
[2] = system: mutant A1408G E. coli ribosomes; assay: EF-G-dependent translocation inhibition; format: biochemical; details: read-out: Translocation inhibition IC50, A1408G
Summary of the method: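 Ribosomes purified from the corresponding Δ7 prrn E. coli strain carrying A1408G. The extent of EF-G-dependent translocation was measured by toeprinting across various concentrations of the test aminoglycoside. IC50 was obtained by fitting the data to the Hill equation.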

E. coli TolC (O) = assay: Antibacterial MIC, E. coli TolC; format: cell-based; details: Escherichia coli
E. coli Δ7 prrn G1491U = assay: Growth inhibition of E. coli Δ7 prrn G1491U; format: cell-based; details: Escherichia coli
E. coli Δ7 prrn A1408G = assay: Growth inhibition of E. coli Δ7 prrn A1408G; format: cell-based; details: Escherichia coli
AAC(6′)-Ib′ = assay: Relative initial rate of AME reaction, AAC; format: biochemical
ribosome = details: cited from earlier work

Structure (SMILES)	antibacterial activity in words (E. coli Δ7 prrn WT)	inhibition of translocation in words [1]	pIC50 [2]	further results
CCCCCCCCCCCCCCCCSCC1OC(OC2C(N)CC(N)C(OC3OC(CN)C(O)CC3N)C2O)C(O)C(N)C1O (stereo not shown) [3g]	indistinguishably strong antibacterial activity	–	–	–
CCCCCCCCCCCCSC[C@H]1O[C@H](O[C@@H]2[C@@H](O)[C@H](O[C@H]3O[C@H](CN)[C@@H](O)C[C@H]3N)[C@@H](N)C[C@H]2N)[C@H](O)[C@@H](N)[C@@H]1O [3e]	lower activity with little-to-no h44-dependence	fails to inhibit translocation	–	–
NC[C@H]1O[C@H](O[C@H]2[C@H](O)[C@@H](O[C@H]3O[C@H](CSc4ccccc4F)[C@@H](O)[C@H](N)[C@H]3O)[C@H](N)C[C@@H]2N)[C@H](N)C[C@@H]1O [3x]	–	notably poorer inhibitors of translocation	3.51	–
CCCCCCCCCCSC[C@H]1O[C@H](O[C@@H]2[C@@H](O)[C@H](O[C@H]3O[C@H](CN)[C@@H](O)C[C@H]3N)[C@@H](N)C[C@H]2N)[C@H](O)[C@@H](N)[C@@H]1O [3d]	lower activity with little-to-no h44-dependence	failed to inhibit translocation	–	–
CCCCCCCCCCCCCCCCCCSC[C@H]1O[C@H](O[C@@H]2[C@@H](O)[C@H](O[C@H]3O[C@H](CN)[C@@H](O)C[C@H]3N)[C@@H](N)C[C@H]2N)[C@H](O)[C@@H](N)[C@@H]1O [3h]	–	failed to inhibit translocation	–	–
NC[C@H]1O[C@H](O[C@H]2[C@H](O)[C@@H](O[C@H]3O[C@H](CO)[C@@H](O)[C@H](N)[C@H]3O)[C@H](N)C[C@@H]2N)[C@H](N)C[C@@H]1O [TOB, tobramycin]	–	–	3.15	MIC (E. coli Δ7 prrn WT; Escherichia coli): 18.8 µg/mL (≈ 40.2 µM); MIC (E. coli TolC (O)): > 150 µg/mL; MIC (E. coli Δ7 prrn G1491U): > 150 µg/mL; MIC (E. coli Δ7 prrn A1408G): > 150 µg/mL
NCC1OC(OC2C(N)CC(N)C(OC3OC(CSc4cccc(F)c4)C(O)C(N)C3O)C2O)C(N)CC1O (stereo not shown) [3y]	–	–	3.68	–
CC(C)(C)c1ccc(SCC2OC(OC3C(N)CC(N)C(OC4OC(CN)C(O)CC4N)C3O)C(O)C(N)C2O)cc1 (stereo not shown) [3s]	virtually inactive	–	–	–
CCCCCCCCCCCCCCSC[C@H]1O[C@H](O[C@@H]2[C@@H](O)[C@H](O[C@H]3O[C@H](CN)[C@@H](O)C[C@H]3N)[C@@H](N)C[C@H]2N)[C@H](O)[C@@H](N)[C@@H]1O [3f]	indistinguishably strong antibacterial activity	–	–	relative initial rate, normalized to TOB (AAC(6′)-Ib′): > 200%; inhibition of in vitro translation in words (ribosome): fails to inhibit in vitro translation
CCCCSCC1OC(OC2C(N)CC(N)C(OC3OC(CN)C(O)CC3N)C2O)C(O)C(N)C1O (stereo not shown) [3a]	biological activity indistinguishable from TOB	–	–	–
COc1ccccc1SC[C@H]1O[C@H](O[C@@H]2[C@@H](O)[C@H](O[C@H]3O[C@H](CN)[C@@H](O)C[C@H]3N)[C@@H](N)C[C@H]2N)[C@H](O)[C@@H](N)[C@@H]1O [3u]	–	notably poorer inhibitors of translocation	3.21	–
CCCCCCSCC1OC(OC2C(N)CC(N)C(OC3OC(CN)C(O)CC3N)C2O)C(O)C(N)C1O (stereo not shown) [3b]	virtually inactive; also recorded: antibacterial activity is completely lost	–	–	–
